Inconclusive results are not listed.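 How the source made its calls, unless noted: active means growth inhibition above 25% in both replicates, a cutoff set 3 SD above the mean; inconclusive means above 25% in only one replicate; inactive means the rest.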
Legend:
[1] = OD615 S. cerevisiae growth inhibition, permissive medium, pilot counter-assay, permissive growth control for S. cerevisiae lifespan shortening project (AID 705); settings: OD615, 24 h, at 10 µM, stronger effect = higher value
How it was run: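 assay system = Saccharomyces cerevisiae strain carrying genetically modified DeaD replicative-lifespan system | medium = SC raffinose/galactose permissive medium | dosing = 10 µM single dose, 0.25% DMSO | schedule = 24 h compound exposure at 30 °C after 4 h pre-growth | measured by = OD at 615 nm | read-out basis = growth inhibition from lowered OD615 after 24 h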

[2] = Restrictive medium S. cerevisiae growth inhibition, OD615, pilot screen of yeast lifespan reduction project, restrictive growth control (AID 706;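 active means growth inhibition above a set limit, 3 SD over mean compound inhibition, in both replicates, cut at about 43% in these data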;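 further: modified DeaD lifespan yeast strain shifted to restrictive glucose medium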); settings: OD615, 48 h, at 10 µM, stronger effect = higher value
How it was run: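 Buffer or medium: CSMM-D glucose medium. Material: genetically modified Saccharomyces cerevisiae, DeaD replicative lifespan assay strain. Times: 48 h compound exposure at 30 °C. Measured by: optical density at 615 nm.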

[3] = viability gain of MRP-1-high H69AR cells under doxorubicin, pilot screen, MRP-1 activator project, CellTiter-Glo, duplicate (AID 807;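 active means viability increase at or above a cutoff of the median across tested compounds plus 3 SD, cut at about 8.5% in these data, passing the limit was not always enough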;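 further: compound pretreatment 18-22 h then 72 h combined with doxorubicin; 0% = doxorubicin alone and 100% = vehicle without doxorubicin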); settings: H69AR viability with doxorubicin, CellTiter-Glo luminescence; at 10 µM; stronger effect = higher value
[4] = growth suppression of beta-catenin knockout HCT116, pilot screen, human colon tumor cells (AID 823;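 active means cell viability at or below a set limit in both duplicate runs, the limit being the all-compound median minus 4 SD, cut at about 23% in these data, passing the limit was not always enough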;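 further: 0% = wells killed by 20 µM Hyamine and 100% = untreated DMSO cell wells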); settings: CellTiter-Glo, 60 h, at 10 µM, stronger effect = lower value
[5] = growth suppression of PTEN-deleted HCT116, pilot screen, cell-based, HCT116 clonal line, CellTiter-Glo (AID 824;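 active means viability at or below 27.92% in each of two runs, the all-compound median minus 4 SD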;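 further: 0% = 20 µM Hyamine control and 100% = vehicle cell control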); settings: 60 h, at 10 µM, stronger effect = lower value
[6] = inhibitors of the yeast RAM network, pilot screen, dse1pr::URA3 reporter, 5-FOA selection (AID 869;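 active means inhibition over a set limit, the all-compound mean plus 3 SD, in both replicate runs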;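 further: 0% = DMSO wells with no growth and 100% = 10 µM 1-NA-PP1 with full growth; RAM network block rescues cells from 5-FOA so hits raise OD615 growth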); settings: S. cerevisiae dse1pr::URA3 5-FOA growth, OD615, 2 d; at 10 µM; stronger effect = higher value; strain carries analog-sensitive mutant Cbk1 kinase
[7] = RAM signaling pathway blockade in yeast – S. cerevisiae, Pdr1DBD-CYC8 efflux-inhibited sensitized strain, primary screen (AID 1298;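 active means RAM network inhibition above 8.4% in each of two replicates, 3 SD over the compound average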;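 further: 0% = DMSO untreated cells without growth and 100% = 10 µM 1-NA-PP1 full growth; higher means more yeast growth rescued from 5-FOA killing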); settings: S. cerevisiae cbk1-as DSE1-URA3 strain, 5-FOA growth OD615, 2 d; at 50 µM; stronger effect = higher value

O=C(c1ccc(CS(=O)(=O)c2ccc(Br)cc2)o1)N1CCN(c2ccccn2)CC1
inactive: growth inhibition [1] -5.91% | growth inhibition [2] -14.9% | viability increase [3] -3.76% | viability [4] 98.8% | viability [5] 84.4% | inhibition [6] 1.34% | RAM network inhibition [7] 4.8%

COC(=O)c1ccccc1NS(=O)(=O)c1cn(C)c(=O)n(C)c1=O
inactive: growth inhibition [1] -1.82% | growth inhibition [2] -6.46% | viability increase [3] -1.59% | viability [4] 101% | viability [5] 92.6% | inhibition [6] 0.585% | RAM network inhibition [7] 1.2%

COc1ccc(C2CC(=O)N3CN(c4ccccc4F)CSC3=C2C#N)cc1OC (centres undefined)
inactive: growth inhibition [1] 7.21% | growth inhibition [2] 19.4% | viability increase [3] -1.47% | viability [4] 107% | viability [5] 95.5% | inhibition [6] 1.22% | RAM network inhibition [7] 1.24%

CCC(Sc1nc(=O)cc(N)n1CCc1ccccc1)C(=O)Nc1cc(C)on1 (centres undefined)
inactive: growth inhibition [1] -3.68% | growth inhibition [2] -7.75% | viability increase [3] -1.78% | viability [4] 104% | viability [5] 95.7% | inhibition [6] 1.33% | RAM network inhibition [7] 6.71%

O=C(COC(=O)c1ccc(S(=O)(=O)NCc2ccco2)cc1)Nc1ccccc1OC(F)F
inactive: growth inhibition [1] -8.88% | growth inhibition [2] -12.5% | viability increase [3] -2.64% | viability [4] 93.5% | viability [5] 93.7% | inhibition [6] 1.43% | RAM network inhibition [7] 7.18%

Cc1occc1C(=O)NC(C)CCc1ccccc1 (centres undefined)
inactive: growth inhibition [1] -7.82% | growth inhibition [2] 2.38% | viability increase [3] -0.95% | viability [4] 91.8% | viability [5] 94.1% | inhibition [6] 3.1% | RAM network inhibition [7] 0.62%

CCOC(=O)C1CCN(C(c2ccc(OC)c(OC)c2)c2sc3nc(C)nn3c2O)CC1 (centres undefined)
inactive: growth inhibition [1] -3.62% | growth inhibition [2] 9.57% | viability increase [3] -2.25% | viability [4] 95.4% | viability [5] 96.1% | inhibition [6] -0.01% | RAM network inhibition [7] -0.97%

CCOc1ccc(-c2nc(CSc3nncs3)cs2)cc1OC
inactive: growth inhibition [1] 4.37% | growth inhibition [2] 16.2% | viability increase [3] -3.61% | viability [4] 84.1% | viability [5] 82% | inhibition [6] 0.655% | RAM network inhibition [7] 5.42%

CC(=O)Nc1ccc(NC(=O)CCC(=O)NCCO)cc1
inactive: growth inhibition [1] -10.7% | growth inhibition [2] -16.7% | viability increase [3] -0.28% | viability [4] 90.8% | viability [5] 92.8% | inhibition [6] 0.825% | RAM network inhibition [7] 5.19%

COc1nc(Nc2ccc3c(c2)OCO3)nc(OC)n1
inactive: growth inhibition [1] -22% | growth inhibition [2] -10.4% | viability increase [3] -2.8% | viability [4] 102% | viability [5] 93.6% | inhibition [6] 3.51% | RAM network inhibition [7] 4.7%

CCOc1cc(-c2cc(N)n[nH]2)cc(OCC)c1OCC
inactive: growth inhibition [1] -14.5% | growth inhibition [2] -8.22% | viability increase [3] -2.48% | viability [4] 104% | viability [5] 91.5% | inhibition [6] 0.37% | RAM network inhibition [7] 0.35%

CCc1cc(=O)oc2cc(OCC(=O)N(CC)CC)c(Cl)cc12
inactive: growth inhibition [1] 6.47% | growth inhibition [2] -5.33% | viability increase [3] 1.34% | viability [4] 109% | viability [5] 104% | inhibition [6] -0.545% | RAM network inhibition [7] 3.66%

CSc1ncccc1C(=O)OCC(=O)c1cc2ccccc2o1
inactive: growth inhibition [1] -12.5% | growth inhibition [2] -20.7% | viability increase [3] 0.25% | viability [4] 85% | viability [5] 93.7% | inhibition [6] 3.42% | RAM network inhibition [7] 4.75%

CCOC(=O)C1CCCN(C(=O)c2cn(CC(C)C)c(=O)c3cc(OC)c(OC)cc23)C1 (centres undefined)
inactive: growth inhibition [1] -8.41% | growth inhibition [2] -15.7% | viability increase [3] -3.43% | viability [4] 97% | viability [5] 95% | inhibition [6] 0.555% | RAM network inhibition [7] 0.93%

O=C(NC(Nc1ncccn1)C(=O)c1ccccc1)c1ccccc1 (centres undefined)
inactive: growth inhibition [1] 5.63% | growth inhibition [2] -0.54% | viability increase [3] -0.49% | viability [4] 96.6% | viability [5] 98.5% | inhibition [6] -0.25% | RAM network inhibition [7] 2.01%

Cc1cccc(C(=O)Nc2cc(=O)n(C)c(=O)n2C)c1
inactive: growth inhibition [1] -14.2% | growth inhibition [2] -21.9% | viability increase [3] -0.85% | viability [4] 105% | viability [5] 92.4% | inhibition [6] 0.905% | RAM network inhibition [7] 1.04%

CC(C)N(Cc1nc(-c2ccc(Cl)cc2)no1)C(=O)CCC1CCCC1
inactive: growth inhibition [1] -13.1% | growth inhibition [2] -14.6% | viability increase [3] -0.03% | viability [4] 70.3% | viability [5] 74.4% | inhibition [6] 0.865% | RAM network inhibition [7] 8.34%

— PubChem BioAssay
